Data as given in ChEMBL document CHEMBL1275556, “High prevalence of plasmid-mediated quinolone resistance genes qnr and aac(6')-Ib-cr in clinical isolates of Enterobacteriaceae from nine teaching hospitals in China” (2008).
In brackets after ≈: the same amount, converted by molar mass.

Key:
[1] = test system: Enterobacter cloacae; assay: Antimicrobial activity against aac(6')-Ib-cr-negative Enterobacter cloacae SH39 harboring GyrA S83I, ParC S80I mutant, wild-type GyrB and qnrA genes by agar dilution method in presence of Tazobactam; type: functional
In short: (§1)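 MICs were determined by the CLSI agar dilution method (M7-A7) and interpreted against CLSI M100-S17 breakpoints.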

[2] = test system: Klebsiella pneumoniae; assay: Antimicrobial activity against aac(6')-Ib-cr-negative Klebsiella pneumoniae SY22T harboring qnrS gene by agar dilution method in presence of Tazobactam; type: functional; in short: as §1
[3] = test system: Klebsiella pneumoniae; assay: Antimicrobial activity against aac(6')-Ib-cr-positive Klebsiella pneumoniae SY26T harboring wild-type GyrA, ParC, GyrB and qnrB genes by agar dilution method in presence of Tazobactam; type: functional
In short: (§2)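 Transconjugants were made by conjugating a qnr/aac(6')-Ib-cr donor with azide-resistant E. coli J53. Selection used Trypticase soy agar with sodium azide 150 µg/ml and sulfamethoxazole 180 µg/ml. […] MICs were read by CLSI agar dilution (M7-A7) and interpreted per M100-S17.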

[4] = test system: Enterobacter cloacae; assay: Antimicrobial activity against aac(6')-Ib-cr-negative Enterobacter cloacae WH42T harboring qnrA gene by agar dilution method in presence of Tazobactam; type: functional; in short: as §1
[5] = test system: Escherichia coli; assay: Antimicrobial activity against aac(6')-Ib-cr-negative Escherichia coli PU12 harboring GyrA S83L mutant, wild-type GyrB, ParC and qnrS genes by agar dilution method in presence of Tazobactam; type: functional
In short: (§3)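 MICs measured by CLSI agar dilution (M7-A7) and interpreted against CLSI M100-S17 breakpoints. Strains were clinical Enterobacteriaceae isolates or the azide-resistant E. coli J53 recipient.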

[6] = test system: Escherichia coli; assay: Antimicrobial activity against aac(6')-Ib-cr-positive Escherichia coli FJ3 harboring GyrA S83L, ParC S80R mutant, wild-type GyrB and qnrB genes by agar dilution method in presence of Tazobactam; type: functional; in short: as §3
[7] = test system: Enterobacter cloacae; assay: Antimicrobial activity against aac(6')-Ib-cr-negative Enterobacter cloacae FJ61T harboring qnrS gene by agar dilution method in presence of Tazobactam; type: functional; in short: as §1
[8] = test system: Klebsiella pneumoniae; assay: Antimicrobial activity against aac(6')-Ib-cr-positive Klebsiella pneumoniae GZ40T harboring qnrB gene by agar dilution method in presence of Tazobactam; type: functional; in short: as §1
[9] = test system: Enterobacter cloacae; assay: Antimicrobial activity against aac(6')-Ib-cr-negative Enterobacter cloacae GZ47 harboring qnrB and qnrS genes by agar dilution method in presence of Tazobactam; type: functional; in short: as §1
[10] = test system: Klebsiella pneumoniae; assay: Antimicrobial activity against aac(6')-Ib-cr-positive Klebsiella pneumoniae JN132T harboring qnrB gene by agar dilution method in presence of Tazobactam; type: functional
In short: (§4)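 Transconjugants came from conjugation of qnr and/or aac(6')-Ib-cr donors into azide-resistant E. coli J53. […] MICs were measured by CLSI agar dilution (M7-A7) and interpreted per M100-S17.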

[11] = test system: Citrobacter freundii; assay: Antimicrobial activity against aac(6')-Ib-cr-negative Citrobacter freundii JN64T harboring qnrA gene by agar dilution method in presence of Tazobactam; type: functional; in short: as §1
[12] = test system: Escherichia coli; assay: Antimicrobial activity against aac(6')-Ib-cr-negative Escherichia coli PU12T harboring wild-type GyrA, GyrB, ParC and qnrS genes by agar dilution method; type: functional; in short: as §1
[13] = test system: Citrobacter freundii; assay: Antimicrobial activity against aac(6')-Ib-cr-positive Citrobacter freundii PU55 harboring GyrA T83I, ParC S80I mutant, wild-type GyrB, qnrA genes by agar dilution method in presence of clavulanic acid; type: functional; in short: as §1
[14] = test system: Enterobacter cloacae; assay: Antimicrobial activity against aac(6')-Ib-cr-negative Enterobacter cloacae SH39T harboring qnrA gene by agar dilution method; type: functional
[15] = test system: Enterobacter cloacae; assay: Antimicrobial activity against aac(6')-Ib-cr-negative Enterobacter cloacae SH39T harboring qnrA gene by agar dilution method in presence of clavulanic acid; type: functional
In short: (§5)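 Transconjugants came from conjugation of qnr and/or aac(6')-Ib-cr-carrying donors with azide-resistant E. coli J53. […] MICs were determined by CLSI agar dilution (M7-A7) and interpreted by M100-S17.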

[16] = test system: Klebsiella pneumoniae; assay: Antimicrobial activity against aac(6')-Ib-cr-negative Klebsiella pneumoniae SY22 harboring GyrA S83I, ParC S80I mutant, wild-type GyrB and qnrS genes by agar dilution method in presence of clavulanic acid; type: functional
In short: (§6)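 MICs were determined by CLSI agar dilution (M7-A7) and interpreted by CLSI M100-S17 breakpoints. The curator's line names the β-lactamase inhibitor added.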

[17] = test system: Citrobacter freundii; assay: Antimicrobial activity against aac(6')-Ib-cr-positive Citrobacter freundii TJ15 harboring GyrA T83I, ParC S80I mutant, wild-type GyrB, qnrB genes by agar dilution method; type: functional; in short: as §1
[18] = test system: Citrobacter freundii; assay: Antimicrobial activity against aac(6')-Ib-cr-positive Citrobacter freundii TJ15 harboring GyrA T83I, ParC S80I mutant, wild-type GyrB, qnrB genes by agar dilution method in presence of clavulanic acid; type: functional; in short: as §6
[19] = test system: Klebsiella pneumoniae; assay: Antimicrobial activity against aac(6')-Ib-cr-positive Klebsiella pneumoniae WH99T harboring qnrB gene by agar dilution method; type: functional; in short: as §2
[20] = test system: Escherichia coli; assay: Antimicrobial activity against aac(6')-Ib-cr-negative Escherichia coli PU12 harboring GyrA S83L mutant, wild-type GyrB, ParC and qnrS genes by agar dilution method; type: functional; in short: as §1
[21] = test system: Escherichia coli; assay: Antimicrobial activity against aac(6')-Ib-cr-positive Escherichia coli FJ3T harboring wild-type GyrA, ParC, GyrB and qnrB genes by agar dilution method
[22] = test system: Escherichia coli; assay: Antimicrobial activity against aac(6')-Ib-cr-positive Escherichia coli FJ3T harboring wild-type GyrA, ParC, GyrB and qnrB genes by agar dilution method in presence of clavulanic acid; type: functional; in short: as §5
[23] = test system: Enterobacter cloacae; assay: Antimicrobial activity against aac(6')-Ib-cr-negative Enterobacter cloacae FJ61T harboring qnrS gene by agar dilution method in presence of clavulanic acid; type: functional; in short: as §5
[24] = test system: Enterobacter cloacae; assay: Antimicrobial activity against aac(6')-Ib-cr-positive Enterobacter cloacae FJ63 harboring GyrA S83I, GyrA D87A, ParC S80I mutant, wild-type GyrB and qnrS genes by agar dilution method; type: functional
[25] = test system: Enterobacter cloacae; assay: Antimicrobial activity against aac(6')-Ib-cr-positive Enterobacter cloacae FJ63 harboring GyrA S83I, GyrA D87A, ParC S80I mutant, wild-type GyrB and qnrS genes by agar dilution method in presence of clavulanic acid; type: functional; in short: as §1
[26] = test system: Klebsiella pneumoniae; assay: Antimicrobial activity against aac(6')-Ib-cr-positive Klebsiella pneumoniae JN132 harboring GyrA S83I, ParC S80I mutant, wild-type GyrB and qnrB genes by agar dilution method; type: functional
In short: (§7)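 MICs were determined on clinical isolates by CLSI agar dilution (M7-A7) and interpreted against CLSI M100-S17 breakpoints.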

[27] = test system: Klebsiella pneumoniae; assay: Antimicrobial activity against aac(6')-Ib-cr-positive Klebsiella pneumoniae JN132T harboring qnrB gene by agar dilution method; type: functional; in short: as §2
[28] = test system: Klebsiella pneumoniae; assay: Antimicrobial activity against aac(6')-Ib-cr-positive Klebsiella pneumoniae JN132T harboring qnrB gene by agar dilution method in presence of clavulanic acid; type: functional; in short: as §4
[29] = test system: Klebsiella pneumoniae; assay: Antimicrobial activity against aac(6')-Ib-cr-positive Klebsiella pneumoniae JN41 harboring GyrA S83I, ParC S80I mutant, wild-type GyrB and qnrB genes by agar dilution method; type: functional; in short: as §7
[30] = test system: Klebsiella pneumoniae; assay: Antimicrobial activity against aac(6')-Ib-cr-positive Klebsiella pneumoniae JN41T harboring qnrB gene by agar dilution method; type: functional; in short: as §2
[31] = test system: Citrobacter freundii; assay: Antimicrobial activity against aac(6')-Ib-cr-negative Citrobacter freundii JN64T harboring qnrA gene by agar dilution method; type: functional; in short: as §1

SMILES: CCN1CCN(C(=O)N[C@@H](C(=O)N[C@@H]2C(=O)N3[C@@H]2SC(C)(C)[C@@H]3C(=O)O)c2ccccc2)C(=O)C1=O [PIPERACILLIN]
- MIC [1]: 2 µg/mL
- MIC [2]: 1 µg/mL
- MIC [3]: 2 µg/mL
- MIC [4]: 1 µg/mL
- MIC [5]: 1 µg/mL
- MIC [6]: 2 µg/mL
- MIC [7]: 1 µg/mL
- MIC [8]: 1 µg/mL
- MIC [9]: 4 µg/mL
- MIC [10]: 4 µg/mL
- MIC [11]: 4 µg/mL

SMILES: CO/N=C(\C(=O)N[C@@H]1C(=O)N2C(C(=O)O)=C(COC(C)=O)CS[C@H]12)c1csc(N)n1 [CEFOTAXIME]
- MIC [12]: 16 µg/mL (≈ 35.1 µM)
- MIC [13]: 256 µg/mL
- MIC [14]: 0.032 µg/mL (≈ 0.0703 µM)
- MIC [15]: 0.032 µg/mL
- MIC [16]: 0.064 µg/mL
- MIC [17]: 1 µg/mL (≈ 2.2 µM)
- MIC [18]: 16 µg/mL
- MIC [19]: 16 µg/mL (≈ 35.1 µM)
- MIC [20]: 16 µg/mL (≈ 35.1 µM)
- MIC [21]: 64 µg/mL (≈ 141 µM)
- MIC [22]: 0.032 µg/mL
- MIC [23]: 0.032 µg/mL
- MIC [24]: > 256 µg/mL
- MIC [25]: 1 µg/mL
- MIC [26]: 32 µg/mL (≈ 70.3 µM)
- MIC [27]: 32 µg/mL (≈ 70.3 µM)
- MIC [28]: 1 µg/mL
- MIC [29]: 32 µg/mL (≈ 70.3 µM)
- MIC [30]: 16 µg/mL (≈ 35.1 µM)
- MIC [31]: 16 µg/mL (≈ 35.1 µM)
